The values that follow come from publication PMC9898299 (Heliyon, 2023).

The test system of one data set is U937 cells. Kind of data set: CellTiter-Glo Luminescent cell viability assay. Format: cell-based, human. The following applies: for inhibition at 25 µM / inhibition at 50 µM / inhibition at 100 µM / inhibition at 200 µM: Homo sapiens, U-937, 72 h, read-out: Percent inhibition at different concentrations of compounds (antiproliferative); for Percent inhibition at different concentrations of compounds (antiproliferative): U937 cells, 72 h, relative to Mitomycin C = 100%. Summed up: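 Human myeloid leukaemia U937 cells exposed to a range of test compound concentrations for 72 h, with Mitomycin C as positive control and DMSO diluent as negative control. CellTiter-Glo reagent added at an equal volume to the medium, mixed 2 min for lysis, then held 10 min at room temperature before luminescence was read. Viability was computed as RLU test ×100/RLU control. Half-maximal inhibitory concentration was fitted from the dose series.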

Data set [1] in a line: LDH release cytotoxicity assay. Format: cell-based. The conditions noted are these: human, U937 cells. An outline of the steps:
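U937 cells were plated in 96-well format and given various test compound concentrations, with Triton X100 as positive cytotoxicity control, for 4 h at 37 °C. Plates were spun 5 min at 1000 RPM, and supernatant was moved to a fresh plate with LDH detection reagent for 10 min at room temperature in the dark. Optical density was then read, and half-maximal concentration was derived from the doses.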

`COC(=O)COc1cccc(NC(=O)C2(c3ccccc3)CC2)c1` [Compound 8a, Methyl 2-(3-(1-phenylcyclopropane-1-carboxamido)phenoxy)acetate]: in the data set on U937 cells, the inhibition at 25 µM is 28%, the inhibition at 50 µM turned out to be 28%, the inhibition at 100 µM is 102% and the inhibition at 200 µM amounted to 100%. Besides, in data set [1], the inhibition at 4 h, 12.5 µM was -1%; the inhibition at 4 h, 25 µM was 2%; the inhibition at 4 h, 50 µM turned out to be 2%; the inhibition at 4 h, 100 µM came out at 1%.

`COC(=O)COc1ccc(NC(=O)C2(c3ccccc3)CC2)cc1` [Compound 8b, Methyl 2-(4-(1-phenylcyclopropane-1-carboxamido)phenoxy)acetate]: in the data set on U937 cells, the inhibition at 25 µM was found to be 41%, the inhibition at 50 µM stood at 44%, the inhibition at 100 µM was 102% and the inhibition at 200 µM came out at 101%. Further, in data set [1], the inhibition at 4 h, 12.5 µM is -2%; the inhibition at 4 h, 25 µM was -3%; the inhibition at 4 h, 50 µM was -2%; the inhibition at 4 h, 100 µM was -2%.

Regarding `COC(=O)COc1ccc(NC(=O)C2(c3ccccc3)CC2)c(C)c1` [Compound 8c, Methyl 2-(3-methyl-4-(1-phenylcyclopropane-1-carboxamido)phenoxy)acetate], in the data set on U937 cells, the inhibition at 25 µM came out at 37%, the inhibition at 50 µM stood at 63%, the inhibition at 100 µM came out at 102% and the inhibition at 200 µM was found to be 101%. Further, in data set [1], the inhibition at 4 h, 12.5 µM came out at 0%; the inhibition at 4 h, 25 µM was -1%; the inhibition at 4 h, 50 µM is 0%; the inhibition at 4 h, 100 µM is -1%.

With `COC(=O)COc1ccc(NC(=O)C2(c3ccccc3)CC2)cc1Br` [Compound 8d, Methyl 2-(2-bromo-4-(1-phenylcyclopropane-1-carboxamido)phenoxy)acetate], in the data set with U937 cells, the inhibition at 25 µM stood at 15%, the inhibition at 50 µM stood at 24%, the inhibition at 100 µM was determined as 100% and the inhibition at 200 µM was determined as 101%. Further, in data set [1], the inhibition at 4 h, 12.5 µM was -1%; the inhibition at 4 h, 25 µM is 0%; the inhibition at 4 h, 50 µM came out at 3%; the inhibition at 4 h, 100 µM was -3%.

Regarding `COC(=O)COc1cccc(NC(=O)C2(c3cccc(C)c3)CC2)c1` [Compound 8e, Methyl 2-(3-(1-(m-tolyl)cyclopropane-1-carboxamido)phenoxy)acetate], in the data set on U937 cells, the inhibition at 25 µM came out at 46%, the inhibition at 50 µM was 45%, the inhibition at 100 µM came to 59% and the inhibition at 200 µM worked out at 101%. For the same compound, in data set [1], the inhibition at 4 h, 12.5 µM is -3%; the inhibition at 4 h, 25 µM was -4%; the inhibition at 4 h, 50 µM is -1%; the inhibition at 4 h, 100 µM was -1%.

With `COC(=O)COc1ccc(NC(=O)C2(c3cccc(C)c3)CC2)cc1` [Compound 8f, Methyl 2-(4-(1-(m-tolyl)cyclopropane-1-carboxamido)phenoxy)acetate], in the data set on U937 cells, the inhibition at 25 µM amounted to 34%, the inhibition at 50 µM turned out to be 36%, the inhibition at 100 µM is 32% and the inhibition at 200 µM is 100%. In data set [1], the inhibition at 4 h, 12.5 µM was -1%; the inhibition at 4 h, 25 µM is -1%; the inhibition at 4 h, 50 µM was 0%; the inhibition at 4 h, 100 µM is 0%.

Regarding `COC(=O)COc1ccc(NC(=O)C2(c3cccc(C)c3)CC2)c(C)c1` [Compound 8g, Methyl 2-(3-methyl-4-(1-(m-tolyl)cyclopropane-1-carboxamido)phenoxy)acetate], in the data set with U937 cells, the inhibition at 25 µM is 18%, the inhibition at 50 µM turned out to be 25%, the inhibition at 100 µM stood at 89% and the inhibition at 200 µM was 100%. Also, in data set [1], the inhibition at 4 h, 12.5 µM is 0%; the inhibition at 4 h, 25 µM turned out to be 0%; the inhibition at 4 h, 50 µM is 1%; the inhibition at 4 h, 100 µM was determined as 0%.

Regarding `COC(=O)COc1cccc(NC(=O)C2(c3ccc(OC)cc3)CC2)c1` [Compound 8h, Methyl 2-(3-(1-(4-methoxyphenyl)cyclopropane-1-carboxamido)phenoxy)acetate], in the data set on U937 cells, the inhibition at 25 µM came to 17%, the inhibition at 50 µM worked out at 80%, the inhibition at 100 µM came out at 98% and the inhibition at 200 µM is 100%. In addition, in data set [1], the inhibition at 4 h, 12.5 µM amounted to 0%; the inhibition at 4 h, 25 µM is 3%; the inhibition at 4 h, 50 µM is 0%; the inhibition at 4 h, 100 µM was -2%.

Turning to `COC(=O)COc1ccc(NC(=O)C2(c3ccc(OC)cc3)CC2)cc1` [Compound 8i, Methyl 2-(4-(1-(4-methoxyphenyl)cyclopropane-1-carboxamido)phenoxy)acetate], in the data set on U937 cells, the inhibition at 25 µM turned out to be 28%, the inhibition at 50 µM amounted to 38%, the inhibition at 100 µM came to 80% and the inhibition at 200 µM was found to be 101%. In data set [1], the inhibition at 4 h, 12.5 µM was -3%; the inhibition at 4 h, 25 µM worked out at 0%; the inhibition at 4 h, 50 µM was -2%; the inhibition at 4 h, 100 µM is -2%.

For `COC(=O)COc1ccc(NC(=O)C2(c3ccc(F)cc3)CC2)cc1` [Compound 8j, Methyl 2-(4-(1-(4-fluorophenyl)cyclopropane-1-carboxamido)phenoxy)acetate], in the data set on U937 cells, the inhibition at 25 µM was -12%, the inhibition at 50 µM came out at 39%, the inhibition at 100 µM was 76% and the inhibition at 200 µM stood at 101%. Besides, in data set [1], the inhibition at 4 h, 12.5 µM came out at 0%; the inhibition at 4 h, 25 µM was -1%; the inhibition at 4 h, 50 µM is -2%; the inhibition at 4 h, 100 µM is -1%.

As for `COC(=O)COc1ccc(NC(=O)C2(c3ccc(F)cc3)CC2)c(C)c1` [Compound 8k, Methyl 2-(4-(1-(4-fluorophenyl)cyclopropane-1-carboxamido)-3-methylphenoxy)acetate], in the data set on U937 cells, the inhibition at 25 µM is 32%, the inhibition at 50 µM amounted to 74%, the inhibition at 100 µM was 101% and the inhibition at 200 µM amounted to 102%. In addition, in data set [1], the inhibition at 4 h, 12.5 µM was 0%; the inhibition at 4 h, 25 µM worked out at 0%; the inhibition at 4 h, 50 µM was -1%; the inhibition at 4 h, 100 µM is 4%.

On to `COC(=O)COc1cccc(NC(=O)C2(c3ccc(Cl)cc3)CC2)c1` [Compound 8l, Methyl 2-(3-(1-(4-chlorophenyl)cyclopropane-1-carboxamido)phenoxy)acetate], for which, in the data set on U937 cells, the inhibition at 25 µM came out at 63%, the inhibition at 50 µM is 96%, the inhibition at 100 µM is 101% and the inhibition at 200 µM is 102%. In data set [1], the inhibition at 4 h, 12.5 µM is -1%; the inhibition at 4 h, 25 µM was -1%; the inhibition at 4 h, 50 µM stood at 0%; the inhibition at 4 h, 100 µM was found to be 2%.

“Methyl 2-(4-(1-(3-bromophenyl)cyclopropane-1-carboxamido)-3-methylphenoxy)acetate [Compound 8q]”: the “Percent inhibition at different concentrations of compounds (antiproliferative)” value in the data set on U937 cells (25 μM) is given as 26%; with U937 cells (50 μM), 45%; with U937 cells (100 μM), 102%; with U937 cells (200 μM), 102%.
